Results taken from ChEMBL document CHEMBL2150978, “Phosphorodiamidates as a promising new phosphate prodrug motif for antiviral drug discovery: application to anti-HCV agents” (J Med Chem, 2011).

Columns and labels:
Hepatitis C virus = experiment: Antiviral activity against Hepatitis C virus subtype 1b Con1 infected in human Huh7 cells assessed as inhibition of HCV replicon-encoded Renilla luciferase reporter activity after 72 hrs by HCV replicon assay; type: functional, organism-based, Hepacivirus hominis; settings: Con1, Huh-7, 72 h
Summary of the method: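 Huh7 cells stably carrying a bicistronic subgenomic genotype 1b (Con1) replicon with Renilla luciferase reporter, seeded at 2 × 10⁴ cells/well the day before. Four-fold serial dilutions in growth medium, no-drug controls on each plate; 3 days at 37 °C, 5% CO₂. Luciferase reagent 20 min, then luminescence (RLU) read; EC₅₀ derived.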

[1] = Cytotoxicity against human HuH7 cells after 3 days; type: cell-based, Huh-7
Summary of the method: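 Huh7 replicon cells seeded at 2 × 10⁴ per well one day before dosing. Four-fold serial dilutions in growth medium, no-drug controls on each plate. Incubated 3 days at 37 °C, 5% CO₂. Viability read by CellTiter-Glo luminescence after 20 min with reagent.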

Liver [2] = experiment: Cmax in Sprague-Dawley rat liver assessed as 2'-C-methyl guanosine triphosphate level at 10 mg/kg, po up to 24 hrs by LC-MS/Ms analysis; type: ADME, organism-based; set-up: dose 10 mg/kg, route oral; settings: in vivo
Summary of the method: (§1)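 Male Sprague-Dawley rats dosed orally by gavage at 10 mg/kg in 95% Capmul MCM/5% Tween 80. Livers collected terminally at eight time points up to 24 h and snap-frozen in liquid nitrogen. Liver 2′-C-methylguanosine triphosphate quantified by LC-MS/MS, linear over 100−4000 ng per gram of tissue (r² ≥ 0.99, ≥85% accuracy, ≤2% CV).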

Liver [3] = experiment: Clast in Sprague-Dawley rat liver assessed as 2'-C-methyl guanosine triphosphate level at 10 mg/kg, po up to 24 hrs by LC-MS/Ms analysis; type: ADME, organism-based; set-up: dose 10 mg/kg, route oral; settings: in vivo; summary of the method: as §1
Liver [4] = experiment: Tmax in Sprague-Dawley rat liver assessed as 2'-C-methyl guanosine triphosphate level at 10 mg/kg, po up to 24 hrs by LC-MS/Ms analysis; type: ADME, organism-based; set-up: dose 10 mg/kg, route oral; settings: in vivo; summary of the method: as §1
Liver [5] = experiment: AUC (0 to t) in Sprague-Dawley rat liver assessed as 2'-C-methyl guanosine triphosphate level at 10 mg/kg, po up to 24 hrs by LC-MS/Ms analysis; type: ADME, organism-based; set-up: dose 10 mg/kg, route oral; settings: in vivo; summary of the method: as §1
[6] = Selectivity index, ratio of CC50 for human HuH7 cells to EC50 for Hepatitis C virus subtype 1b Con1; type: toxicity, cell-based, Huh-7; settings: read-out: Ratio CC50/EC50
Summary of the method: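 Huh7 cells carrying a stable bicistronic subgenomic genotype 1b (Con1) HCV replicon with Renilla luciferase reporter, 2 × 10⁴ cells per well. Four-fold serial dilutions, 3 days at 37 °C, 5% CO₂. Replicon inhibition read by luciferase luminescence (RLU) and cytotoxicity by CellTiter-Glo in the same cell line. SI taken as CC50/EC50.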

SMILES	EC50 (Hepatitis C virus) [µM]	EC90 (Hepatitis C virus) [µM]	CC50 at 72 h [1] [µM]	Cmax (Liver [2]) [ng/g]	Clast (Liver [3]) [ng/g]	Tmax (Liver [4]) [h]	AUCt (Liver [5]) [ng·h/g]	selectivity ratio [6]
COc1nc(N)nc2c1ncn2[C@@H]1O[C@H](COP(=O)(N[C@@H](C)C(=O)OC2CCCC2)N[C@@H](C)C(=O)OC2CCCC2)[C@@H](O)[C@@]1(C)O (mixture of isomers)	0.06	0.22	> 100	1523.3	610	8	24546	
COc1nc(N)nc2c1ncn2[C@@H]1O[C@H](COP(=O)(N[C@@H](C)C(=O)OCC(C)(C)C)Oc2cccc3ccccc23)[C@@H](O)[C@@]1(C)O (some centres undefined) [BMS-986094]				1446.7	983.3	8	24557	
CC[C@H](C)[C@H](NP(=O)(N[C@H](C(=O)OC1CCCCC1)[C@@H](C)CC)OC[C@H]1O[C@@H](n2cnc3c(OC)nc(N)nc32)[C@](C)(O)[C@@H]1O)C(=O)OC1CCCCC1 (mixture of isomers)	4	7.1	14					4
COc1nc(N)nc2c1ncn2[C@@H]1O[C@H](COP(=O)(N[C@H](C(=O)OCc2ccccc2)C(C)C)N[C@H](C(=O)OCc2ccccc2)C(C)C)[C@@H](O)[C@@]1(C)O (mixture of isomers)	0.12	0.66	49	359.5	73.6	4	4478	
COc1nc(N)nc2c1ncn2[C@@H]1O[C@H](COP(=O)(N[C@H](C)C(=O)OCC(C)(C)C)N[C@H](C)C(=O)OCC(C)(C)C)[C@@H](O)[C@@]1(C)O (mixture of isomers)	0.11	0.5	> 100	598.3	441.7	8	11608	
COc1nc(N)nc2c1ncn2[C@@H]1O[C@H](COP(=O)(N[C@@H](C)C(=O)OCCC(C)(C)C)N[C@@H](C)C(=O)OCCC(C)(C)C)[C@@H](O)[C@@]1(C)O (mixture of isomers)	0.02	0.09	71					
COC(=O)[C@@H]1CCCN1P(=O)(N[C@@H](C)C(=O)OCC(C)(C)C)OC[C@H]1O[C@@H](n2cnc3c(OC)nc(N)nc32)[C@](C)(O)[C@@H]1O (mixture of isomers)	0.49	2.2	> 100					
COc1nc(N)nc2c1ncn2[C@@H]1O[C@H](COP(=O)(N[C@@H](CC(C)C)C(=O)OC2CCCCC2)N[C@@H](CC(C)C)C(=O)OC2CCCCC2)[C@@H](O)[C@@]1(C)O (mixture of isomers)	0.45	2	20					
COc1nc(N)nc2c1ncn2[C@@H]1O[C@H](COP(=O)(N[C@@H](CCSC)C(=O)OC2CCCCC2)N[C@@H](CCSC)C(=O)OC2CCCCC2)[C@@H](O)[C@@]1(C)O (mixture of isomers)	0.6	2.6	51					
CCCCOC(=O)[C@H](C)NP(=O)(N[C@@H](C)C(=O)OCCCC)OC[C@H]1O[C@@H](n2cnc3c(OC)nc(N)nc32)[C@](C)(O)[C@@H]1O (mixture of isomers)	0.07	0.23	> 100	1553.3	719.7	8	27671	
COC(=O)C[C@H](NP(=O)(N[C@@H](CC(=O)OC)C(=O)OC)OC[C@H]1O[C@@H](n2cnc3c(OC)nc(N)nc32)[C@](C)(O)[C@@H]1O)C(=O)OC (mixture of isomers)	10.2	> 40	> 100					
COc1nc(N)nc2c1ncn2[C@@H]1O[C@H](COP(=O)(N[C@H](C(=O)N[C@@H](C)C(=O)OCC(C)(C)C)C(C)C)N[C@H](C(=O)N[C@@H](C)C(=O)OCC(C)(C)C)C(C)C)[C@@H](O)[C@@]1(C)O (mixture of isomers)	0.54	2.4	> 100					
COc1nc(N)nc2c1ncn2[C@@H]1O[C@H](COP(=O)(N[C@@H](C)C(=O)OCc2ccccc2)N[C@@H](C)C(=O)OCC(C)(C)C)[C@@H](O)[C@@]1(C)O (mixture of isomers)	0.15	0.4	> 100					
COc1nc(N)nc2c1ncn2[C@@H]1O[C@H](COP(=O)(N[C@@H](C)C(=O)OC2Cc3ccccc3C2)N[C@@H](C)C(=O)OC2Cc3ccccc3C2)[C@@H](O)[C@@]1(C)O (mixture of isomers)	0.58	1.3	70	632	632	24	10642	
COc1nc(N)nc2c1ncn2[C@@H]1O[C@H](COP(=O)(N[C@@H](C)C(=O)OCc2ccc(F)cc2F)N[C@@H](C)C(=O)OCc2ccc(F)cc2F)[C@@H](O)[C@@]1(C)O (mixture of isomers)	0.26	1.07	54					
C[C@@]1(O)[C@H](O)[C@@H](CO)O[C@H]1n1cnc2c(=O)[nH]c(N)nc21 [2'-B-METHYL-GUANOSINE]	2.2	8.3	> 100					
COc1nc(N)nc2c1ncn2[C@@H]1O[C@H](COP(=O)(N[C@@H](CCSC)C(=O)OCc2ccccc2)N[C@@H](CCSC)C(=O)OCc2ccccc2)[C@@H](O)[C@@]1(C)O (mixture of isomers)	0.25	0.77	> 100					
CCCCCOC(=O)[C@H](C)NP(=O)(N[C@@H](C)C(=O)OCCCCC)OC[C@H]1O[C@@H](n2cnc3c(OC)nc(N)nc32)[C@](C)(O)[C@@H]1O (mixture of isomers)	0.03	0.11	65	1042.3	506	8	18600	
CCOc1nc(N)nc2c1ncn2[C@@H]1O[C@H](COP(=O)(N[C@@H](C)C(=O)OCC(C)(C)C)N[C@@H](C)C(=O)OCC(C)(C)C)[C@@H](O)[C@@]1(C)O (mixture of isomers)	0.04	0.11	72					
COc1nc(N)nc2c1ncn2[C@@H]1O[C@H](COP(=O)(N[C@@H](C)C(=O)OC(C)C)N[C@@H](C)C(=O)OC(C)C)[C@@H](O)[C@@]1(C)O (mixture of isomers)	0.49	2.1	> 100					
COc1nc(N)nc2c1ncn2[C@@H]1O[C@H](COP(=O)(N[C@@H](Cc2ccccc2)C(=O)OCC(C)(C)C)N[C@@H](Cc2ccccc2)C(=O)OCC(C)(C)C)[C@@H](O)[C@@]1(C)O (mixture of isomers)	0.05	0.21	24					
COc1nc(N)nc2c1ncn2[C@@H]1O[C@H](COP(=O)(N[C@@H](C)C(=O)OCC(C)(C)C)N2CCCC2)[C@@H](O)[C@@]1(C)O (mixture of isomers)	0.87	4	> 100					
COc1nc(N)nc2c1ncn2[C@@H]1O[C@H](CO)[C@@H](O)[C@@]1(C)O [BETA-2'-C-METHYL-6-O-METHYL GUANOSINE]	4.4	19.4	> 100					
CCC(C)OC(=O)[C@H](C)NP(=O)(N[C@@H](C)C(=O)OC(C)CC)OC[C@H]1O[C@@H](n2cnc3c(OC)nc(N)nc32)[C@](C)(O)[C@@H]1O (mixture of isomers)	0.15	0.53	> 100	907.7	538.7	8	16252	
COc1nc(N)nc2c1ncn2[C@@H]1O[C@H](COP(=O)(N2CCC[C@H]2C(=O)OCc2ccccc2)N2CCC[C@H]2C(=O)OCc2ccccc2)[C@@H](O)[C@@]1(C)O (mixture of isomers)	0.52	1.8	> 100					
COC(=O)[C@@H](NP(=O)(N[C@@H](C)C(=O)OCC(C)(C)C)OC[C@H]1O[C@@H](n2cnc3c(OC)nc(N)nc32)[C@](C)(O)[C@@H]1O)C(C)C (mixture of isomers)	0.17	0.69	> 100					
CC[C@H](C)[C@H](NP(=O)(N[C@H](C(=O)OCC(C)(C)C)[C@@H](C)CC)OC[C@H]1O[C@@H](n2cnc3c(OC)nc(N)nc32)[C@](C)(O)[C@@H]1O)C(=O)OCC(C)(C)C (mixture of isomers)	2.9	6.3	15					
COc1nc(N)nc2c1ncn2[C@@H]1O[C@H](COP(=O)(N[C@@H](CC(=O)OCc2ccccc2)C(=O)OCc2ccccc2)N[C@@H](CC(=O)OCc2ccccc2)C(=O)OCc2ccccc2)[C@@H](O)[C@@]1(C)O (mixture of isomers)	0.61	1.9	> 100					
